The text below walks through data of ChEMBL document CHEMBL1134598, “Synthesis, ionotropic glutamate receptor binding affinity, and structure-activity relationships of a new set of 4,5-dihydro-8-heteroaryl-4-oxo-1,2,4-triazolo[1,5-a]quinoxaline-2-carboxylates analogues of TQX-173” (J Med Chem, 2001).

Test [1] has as its target Glutamate receptor ionotropic, kainate (Rattus norvegicus) (UniProt P22756+Q01812+P42260+P42264+Q63273). Put plainly: Inhibition of [3H]KA binding to kainate receptor in rat brain membranes. It counts as cell membranes. Further details: concentration or dose not given beside the values. Conditions: concentration not given here. The method in brief: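 Rat membranes resuspended at 0.5 mg protein/mL in 0.05 M Tris-citrate pH 7.4, preincubated 37 °C for 30 min, washed three times in ice-cold buffer. Incubated on ice for 60 min with 5 nM [3H]kainate and test compound. Nonspecific binding defined with 1 mM glutamate. Bound ligand recovered by GF/C filtration. Single-point inhibition measured at 100 µM.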

The target of test [2] is T1, Glutamate NMDA receptor (Rattus norvegicus) (UniProt P35439+Q00959+Q00960+Q00961+Q62645+Q8VHN2+Q9R1M7). The test is described as follows: Inhibition of [3H]- glycine binding to NMDA receptor of rat membrane. Further details: concentration or dose not given beside the values. The following applies: concentration not given here. The method in brief:
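Rat cortical synaptic membranes, [3H]glycine at 10 nM (KD 75 nM under these conditions). Compounds from 1 mM stock in 50% DMSO, diluted in buffer; four to six concentrations in triplicate, three or four displacement curves. IC50 converted to Ki by Cheng-Prusoff.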

The target in test [3] is Glutamate receptor ionotropic, AMPA (Rattus norvegicus, UniProt P19490+P19491+P19492+P19493). Put plainly: Binding affinity at ionotropic glutamate receptor AMPA in rat cortical membranes [3H]AMPA displacement. In kind it is cell membranes.
Test [4] concerns the target Glutamate receptor ionotropic, kainate. Put plainly: Inhibition of specific binding of [3H]KA at kainate receptor in rat brain membranes. In kind it is cell membranes. The method in brief:
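Membranes preincubated at 37 °C for 30 min in 0.05 M Tris-citrate pH 7.4, then washed; 0.2-0.3 mg protein with 5 nM [3H]kainate on ice for 60 min. Nonspecific binding defined with 1 mM glutamate; bound ligand separated by glass-fibre filtration.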

The target in test [5] is Glutamate NMDA receptor. Put plainly: Inhibition of [3H]-(+)-MK-801 binding to NMDA receptor ion-channel complex of rat cortical memembranes. It counts as protein-complex assay. The method in brief: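 Rat cortical membranes washed in 5 mM Tris-HCl pH 7.4 with 0.08% Triton X-100, 0.2-0.3 mg protein/tube. Incubated with 2.5 nM [3H]-(+)-MK-801, 10 µM glutamate and 0.1 µM glycine at room temperature for 120 min. IC50 or % inhibition at 100 µM; three or four determinations in triplicate.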

Test [6] deals with Glutamate receptor ionotropic, kainate. Put plainly: Inhibition of [3H]KA binding to kainate receptor of rat brain membranes. It counts as cell membranes, Membrane.
Test [7] deals with Glutamate receptor ionotropic, AMPA (Mus musculus, UniProt P23818+P23819+Q9Z2W8+Q9Z2W9). The test is described as follows: Antagonism at ionotropic glutamate receptor AMPA in mouse cortical wedge preparation. It counts as functional. The method in brief: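 Mouse cortical wedges perfused with Mg2+-free medium; AMPA (5 µM) applied for 2 min every 15 min until control peaks stabilised, then continuous superfusion with antagonist while agonist applications continued. IC50 from depolarization peaks with agonist plus antagonist compared with control peaks; four separate determinations.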

Test [8] is described as follows: Antagonism at NMDA receptor in mouse cortical wedge preparation expressed as concentration that inhibits by 50% depolarizations induced by 5 uM AMPA. The following applies: in the assay text read “5 uM NMDA” for “5 uM AMPA”. It counts as functional. The method in brief:
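Mouse cortical wedges, gray matter perfused with Mg2+-free medium. Agonists (5 µM AMPA or 5 µM NMDA) applied for 2 min every 15 min until control peaks stabilised, then continuous superfusion with antagonist while agonist applications continued. IC50 from depolarization peaks with agonist plus antagonist compared to control peaks; four separate determinations.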

The target of test [9] is Glutamate NMDA receptor. The test is described as follows: Ability to displace [3H]glycine from NMDA receptor in rat corticaln membranes. It counts as cell membranes.
Test [10] deals with T1, Glutamate NMDA receptor (Rattus norvegicus). Put plainly: Percent inhibition of stimulated [3H](+)-MK-801 binding against N-methyl-D-aspartate glutamate receptor. In kind it is protein-complex assay. Conditions: concentration not given here. The method in brief: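 Rat cortical membranes washed in 5 mM Tris-HCl pH 7.4 containing 0.08% Triton X-100, then put through further resuspension/centrifugation cycles. Incubation for 120 min at room temperature with 2.5 nM [3H]-(+)-MK-801, 10 µM glutamate and 0.1 µM glycine. Percent inhibition of specific binding at 100 µM; three or four determinations in triplicate.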

Test [11] addresses Glutamate NMDA receptor. The test is described as follows: Ability to displace [3H]glycine from NMDA receptor in rat cortical membranes. In kind it is cell membranes. The method in brief:
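Rat cortical synaptic membranes; [3H]glycine at 10 nM (KD 75 nM under these conditions). Test compound from 1 mM stock in 50% DMSO, diluted in buffer; four to six concentrations in triplicate, three or four displacement curves. IC50 by curve fitting, converted to Ki by Cheng-Prusoff.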

Test [12] in a line: Antagonism at NMDA receptor in mouse cortical wedge preparation expressed as concentration that inhibits by 50% depolarizations induced by 5 uM NMDA.
The nature of test [13]: Inhibition of specific binding of [3H]KA against iGluRs.

With `O=C(O)c1nc2c(O)nc3cc(-n4cnnc4)ccc3n2n1`, the inhibition in [1] stood at 44%; in test [2], 0%. This molecule also displayed a Ki in [3] of 4.3 µM.

In the case of `CCOC(=O)c1nc2c(O)nc3cc(Cl)c(-n4cccn4)cc3n2n1`, the inhibition in test [1] is 20%. The molecule further registered a Ki in [4] of 7.1 µM.

Regarding `CCOC(=O)c1nc2c(O)nc3ccc([N+](=O)[O-])cc3n2n1`, the inhibition in test [2] is 35%.

Regarding `O=C(O)c1nc2c(O)nc3cc(Cl)c([N+](=O)[O-])cc3n2n1`, the inhibitory constant (Ki) in test [4] was determined as 2.2 µM. At Glutamate NMDA receptor [5], this molecule returned an IC50 of 17.8 µM.

Consider `CCOC(=O)c1nc2c(O)nc3cc(-n4cnnc4)ccc3n2n1`, for which the inhibition in test [1] was 35%; in test [2], 8%. In test [3], this molecule gave a Ki of 10.1 µM.

Take `Nc1ccc2nc(O)c3nc(C(=O)O)nn3c2c1`: in test [6], the IC50 amounted to 81 µM. Also, the inhibition in test [2] stood at 35%. For the same molecule, the affinity in test [3], expressed as Ki, was 44 µM.

For the molecule `CCOC(=O)c1nc2c(O)nc3cc(Cl)c([N+](=O)[O-])cc3n2n1`, the inhibition is 35% in test [1] and 10.2% in test [2]. The affinity in [3] corresponds to a Ki of 47 µM.

On to `O=C(O)c1nc2c(O)nc3cc(Cl)c(-n4cnnc4)cc3n2n1` [TQX-173], for which the results for the IC50 (in test [7]; in test [8]; at Glutamate NMDA receptor [5]) were 2.3 µM, 46 µM and 68 µM, respectively. Further, the affinity on Glutamate NMDA receptor [9] corresponds to a Ki of 33.5 µM.

The molecule `CCOC(=O)c1nc2c(O)nc3cc(Cl)c(-n4cnnc4)cc3n2n1` had an inhibition in [2] of 15%.

Regarding `O=C(O)c1nc2c(O)nc3cc(Cl)c(-n4ccnc4)cc3n2n1`, the inhibition in test [2] and in [10] was 45% in each case.

On to `CCOC(=O)c1nc2c(O)nc3cc(Cl)c(-n4ccnc4)cc3n2n1`, for which the inhibition in test [2] came out at 39%.

As for `CCOC(=O)c1nc2c(O)nc3cc(Cl)c(-n4cccc4)cc3n2n1`, the inhibition in test [1] stood at 7%. Besides, the Ki was determined as 23 µM in [4] and 18.4 µM in [3].

`O=C(O)c1nc2c(O)nc3ccc(-n4cnnc4)cc3n2n1` displayed an IC50 in test [6] of 90 µM. Moreover, the inhibition in test [2] is 0%; in test [10], 20%. Besides, in test [3], the Ki was determined as 17.2 µM.

In the case of `CCOC(=O)c1nc2c(O)nc3cc(Cl)c(-n4ccc(C=O)c4)cc3n2n1`, the IC50 in test [6] turned out to be 88 µM. For the same molecule, the Ki came out at 19 µM on Glutamate NMDA receptor [11] and 1.9 µM in test [3].

In test [8], `O=C(O)c1cc(O)c2c(Cl)cc(Cl)cc2n1` came in with an IC50 of 4.7 µM. The same molecule showed a Ki at Glutamate NMDA receptor [9] of 0.09 µM.

As to `O=C(O)c1nc2c(O)nc3cc(Cl)c(-n4cncn4)cc3n2n1`, the IC50 in test [12] was 350 µM; in test [7] it was 12 µM; in [13], 48 µM. The inhibition in test [2] is 35%; in test [10] it was 30%. Also, in test [3], the Ki amounted to 3.7 µM.

As to `Nc1cc2c(cc1Cl)nc(O)c1nc(C(=O)O)nn12`, the IC50 in test [6] is 22.4 µM; on Glutamate NMDA receptor [5] it was 5.6 µM. Also, the Ki is 4.9 µM in test [3] and 3.6 µM at Glutamate NMDA receptor [9].

For the molecule `O=C(O)c1nc2c(=O)[nH]c3cc(Cl)c(-n4cccn4)cc3n2n1`, the IC50 in [6] amounted to 20 µM; in test [12], 150 µM; in test [7], 3 µM; on Glutamate NMDA receptor [5], 16.8 µM. Also, the Ki in test [3] is 4.3 µM; on Glutamate NMDA receptor [9] it was 5.3 µM.

In the case of `O=C(O)c1nc2c(O)nc3cc(Cl)c(-n4cccc4)cc3n2n1`, the IC50 turned out to be 36 µM in test [6], 52 µM in test [12], 3 µM in [7] and 11.7 µM on Glutamate NMDA receptor [5]. In addition, the Ki (at Glutamate NMDA receptor [11]; in [3]) was 0.86 µM throughout.

For the molecule `NS(=O)(=O)c1cccc2c1c([N+](=O)[O-])cc1nc(O)c(O)nc12` [NBQX], the inhibition in [2] was 3%. In addition, on Glutamate NMDA receptor [5], the IC50 stood at 0.2 µM.

Regarding `CCOC(=O)c1nc2c(O)nc3cc(Cl)c(-n4cncn4)cc3n2n1`, the values for the inhibition in [1] and in [2] were 29% and 28%, respectively. Further, the Ki in [3] amounted to 17.2 µM.

For `CCOC(=O)c1nc2c(O)nc3ccc(N)cc3n2n1`, in test [2], the inhibition was 16%.

In turn, `O=C(O)c1nc2c(O)nc3ccc([N+](=O)[O-])cc3n2n1` came in with an inhibition in test [1] of 16%. Further, the Ki at Glutamate NMDA receptor [9] turned out to be 79.4 µM.

Turning to `CCOC(=O)c1nc2c(O)nc3ccc(-n4cnnc4)cc3n2n1`, the inhibition in [1] was 20%; in [2] it was 0%.

Regarding `O=Cc1ccn(-c2cc3c(cc2Cl)nc(O)c2nc(C(=O)O)nn23)c1`, the IC50 in test [6] is 8.9 µM; in [7], 1.2 µM; in [8], 23 µM; on Glutamate NMDA receptor [5] it was 43 µM. Moreover, the Ki was determined as 28 µM at Glutamate NMDA receptor [11] and 0.53 µM in test [3].

For `CCOC(=O)c1nc2c(=O)[nH]c3cc(Cl)c(N)cc3n2n1`, in test [6], the IC50 was 84 µM. In addition, the values for the Ki (in [3]; at Glutamate NMDA receptor [9]) were 20.4 µM and 4.8 µM, respectively.

Broadly, the inhibition is the share of the control response that was lost under treatment. The Ki is a dissociation constant, usually derived from enzyme kinetics or from competition with a known ligand. As a reminder, the IC50 is the point on the concentration scale where inhibition reaches its midpoint.
